Test results taken from ChEMBL document CHEMBL4393708, “Pyridinylimidazoles as dual glycogen synthase kinase 3β/p38α mitogen-activated protein kinase inhibitors” (Eur J Med Chem, 2019).

Assays:
[1] = target: Mitogen-activated protein kinase 14 (Homo sapiens, UniProt Q16539); experiment: Inhibition of p38alpha MAPK (unknown origin) using ATF-2 as substrate after 1 hr by ELISA
[2] = target: Glycogen synthase kinase-3 beta (Homo sapiens, UniProt P49841); experiment: Competitive inhibition of human recombinant full length GSK3beta using YRRAAVPPSPSLSRHSSPHQ(pS)EDEEE as substrate preincubated with enzyme for 10 mins followed by substrate and 500 uM ATP addition measured after 60 mins by ADP-Glo luminescence assay
In short: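 Recombinant human GSK3β at 0.58 ng/µL with 0.2 µg/µL substrate G50-58; ATP at 25 µM, 100 µM or 500 µM, each as its line states. Compounds in serial dilutions were preincubated with kinase for 10 min at rt. Substrate/ATP was then added and the reaction ran 60 min at rt. ADP-Glo reagent 60 min, detection reagent 30 min, then luminescence read (500 ms integration).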

[3] = Metabolic stability in human liver microsomes assessed as parent compound remaining after 60 mins by LC-MS analysis relative to control; type: ADME, Microsome; conditions: read-out: Stability
[4] = Metabolic stability in human liver microsomes assessed as parent compound remaining after 120 mins by LC-MS analysis relative to control; type: ADME, Microsome; conditions: read-out: Stability
[5] = Drug uptake in RjOrl:Swiss CD-1 mouse brain at 10 mg/kg, iv administered as single dose measured after 2 hrs by LC-MS analysis; type: ADME, organism-based; conditions: read-out: Drug uptake
In short: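 Adult male RjOrl:Swiss CD-1 mice got one intravenous dose of 10 mg/kg. Plasma was sampled at 10, 30 and 120 min. After the last sample the mice were sacrificed and brains dissected. Blood and brain samples were prepared and analysed by LC-MS for parent and sulfoxide metabolite; brain levels reported as ng/g.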

CYP2C9 = CYP2C9 (Homo sapiens, UniProt P11712); experiment: Inhibition of human recombinant CYP2C9 expressed in baculovirus infected insect cells using OOMR as substrate at 10 uM in presence of NADPH by fluorimetric analysis relative to control; type: ADME; conditions: probe OOMR
[6] = target: Tyrosine-protein kinase ABL1 (Homo sapiens) (UniProt P00519); experiment: Inhibition of recombinant human ABL1 at 1 uM using Ulight-TK peptide as substrate measured after 30 mins in presence of ATP by LANCE assay relative to control
[7] = target: RAC-alpha serine/threonine-protein kinase (Homo sapiens) (UniProt P31749); experiment: Inhibition of recombinant human AKT1 at 1 uM using CREBtide as substrate measured after 60 mins in presence of ATP by LANCE assay relative to control
[8] = target: Serine/threonine-protein kinase Chk2 (Homo sapiens) (UniProt O96017); experiment: Inhibition of human recombinant CHK2 at 1 uM using CREBtide as substrate incubated for 15 mins in presence of ATP by LANCE assay relative to control
In short: (§1)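 Kinase panel run by an outside provider (Eurofins Cerep) in a LANCE assay, single test concentration of 1 µM, results as percent inhibition.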

[9] = target: Ephrin type-A receptor 3 (Homo sapiens) (UniProt P29320); experiment: Inhibition of human recombinant EPHA3 at 1 uM using Ulight-TK peptide as substrate measured after 60 mins in presence of ATP by LANCE assay relative to control; in short: as §1
[10] = target: Fibroblast growth factor receptor 2 (Homo sapiens) (UniProt P21802); experiment: Inhibition of human recombinant FGFR2 at 1 uM using Ulight-CAGAGAIETDKEYYTVKD as substrate measured after 15 mins in presence of ATP by LANCE assay relative to control; in short: as §1
[11] = target: Inhibitor of nuclear factor kappa-B kinase subunit alpha (Homo sapiens) (UniProt O15111); experiment: Inhibition of human recombinant IKKalpha at 1 uM using Ulight-IKappaB-alpha as substrate measured after 30 mins in presence of ATP by LANCE assay relative to control; in short: as §1
[12] = target: Insulin receptor (Homo sapiens) (UniProt P06213); experiment: Inhibition of human recombinant IR at 1 uM using Ulight-Poly GAT[EAY(1:1:1)]n as substrate measured after 10 mins in presence of ATP by LANCE assay relative to control; in short: as §1
[13] = target: Interleukin-1 receptor-associated kinase 4 (Homo sapiens) (UniProt Q9NWZ3); experiment: Inhibition of human recombinant IRAK4 at 1 uM using Ulight-FLGFTYVAP as substrate measured after 90 mins in presence of ATP by LANCE assay relative to control; in short: as §1
[14] = target: Mitogen-activated protein kinase 8 (Homo sapiens) (UniProt P45983); experiment: Inhibition of human recombinant JNK1 at 1 uM using Ulight-CFFKNIVTPRTPPPSQGK-amide as substrate measured after 60 mins in presence of ATP by LANCE assay relative to control; in short: as §1
[15] = target: Vascular endothelial growth factor receptor 2 (Homo sapiens) (UniProt P35968); experiment: Inhibition of human recombinant KDR at 1 uM using Ulight-CAGAGAIETDKEYYTVKD as substrate measured after 60 mins in presence of ATP by LANCE assay relative to control; in short: as §1
[16] = target: MAP kinase-activated protein kinase 2 (Homo sapiens) (UniProt P49137); experiment: Inhibition of human recombinant MAPKAPK2 at 1 uM using CREBtide as substrate measured after 15 mins in presence of ATP by LANCE assay relative to control; in short: as §1
[17] = target: Hepatocyte growth factor receptor (Homo sapiens) (UniProt P08581); experiment: Inhibition of human recombinant MET at 1 uM using Ulight-CAGAGAIETDKEYYTVKD as substrate measured after 60 mins in presence of ATP by LANCE assay relative to control; in short: as §1
[18] = target: MAP kinase-interacting serine/threonine-protein kinase 2 (Homo sapiens) (UniProt Q9HBH9); experiment: Inhibition of human recombinant MNK2 at 1 uM using CREBtide as substrate measured after 90 mins in presence of ATP by LANCE assay relative to control; in short: as §1
[19] = target: Serine/threonine-protein kinase PAK 2 (Homo sapiens) (UniProt Q13177); experiment: Inhibition of human recombinant PAK2 at 1 uM using Ulight-RRRSLLE as substrate measured after 60 mins in presence of ATP by LANCE assay relative to control; in short: as §1
[20] = target: Serine/threonine-protein kinase pim-2 (Homo sapiens) (UniProt Q9P1W9); experiment: Inhibition of human recombinant PIM2 at 1 uM using CREBtide as substrate measured after 60 mins in presence of ATP by LANCE assay relative to control; in short: as §1
[21] = target: Protein kinase C beta type (Homo sapiens) (UniProt P05771); experiment: Inhibition of human recombinant PKCbeta at 1 uM using CREBtide as substrate measured after 15 mins in presence of ATP by LANCE assay relative to control; in short: as §1
[22] = target: High affinity nerve growth factor receptor (Homo sapiens) (UniProt P04629); experiment: Inhibition of human recombinant TRKA at 1 uM using Ulight-Poly GAT[EAY(1:1:1)]n as substrate measured after 10 mins in presence of ATP by LANCE assay relative to control; in short: as §1
[23] = target: Aurora kinase A (Homo sapiens) (UniProt O14965); experiment: Inhibition of recombinant human Aurora A at 1 uM using Ulight-RRRSLLE substrate incubated for 15 mins in presence of ATP by LANCE assay relative to control

Chain of Inhibitor of nuclear factor kappa-B kinase subunit alpha (Homo sapiens) (O15111 whole entry): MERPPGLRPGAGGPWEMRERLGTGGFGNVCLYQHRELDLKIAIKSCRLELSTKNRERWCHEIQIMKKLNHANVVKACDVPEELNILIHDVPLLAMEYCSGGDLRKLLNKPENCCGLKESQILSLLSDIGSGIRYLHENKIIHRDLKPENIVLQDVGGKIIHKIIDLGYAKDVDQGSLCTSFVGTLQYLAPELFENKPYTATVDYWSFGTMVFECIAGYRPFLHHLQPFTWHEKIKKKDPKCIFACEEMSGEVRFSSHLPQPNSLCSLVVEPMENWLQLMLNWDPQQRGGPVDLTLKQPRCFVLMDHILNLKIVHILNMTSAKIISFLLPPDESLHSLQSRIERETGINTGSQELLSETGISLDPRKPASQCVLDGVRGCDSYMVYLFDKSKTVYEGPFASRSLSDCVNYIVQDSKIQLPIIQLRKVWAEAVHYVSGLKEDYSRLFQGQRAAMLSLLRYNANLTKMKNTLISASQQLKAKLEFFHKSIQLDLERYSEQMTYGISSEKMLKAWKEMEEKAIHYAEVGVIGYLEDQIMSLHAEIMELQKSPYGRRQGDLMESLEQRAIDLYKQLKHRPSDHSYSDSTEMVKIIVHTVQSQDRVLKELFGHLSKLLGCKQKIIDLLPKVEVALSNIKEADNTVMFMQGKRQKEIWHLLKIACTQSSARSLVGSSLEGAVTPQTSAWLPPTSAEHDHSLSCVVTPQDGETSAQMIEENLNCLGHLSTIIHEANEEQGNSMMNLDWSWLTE
Chain of Serine/threonine-protein kinase PAK 2 (Homo sapiens) (Q13177 whole entry): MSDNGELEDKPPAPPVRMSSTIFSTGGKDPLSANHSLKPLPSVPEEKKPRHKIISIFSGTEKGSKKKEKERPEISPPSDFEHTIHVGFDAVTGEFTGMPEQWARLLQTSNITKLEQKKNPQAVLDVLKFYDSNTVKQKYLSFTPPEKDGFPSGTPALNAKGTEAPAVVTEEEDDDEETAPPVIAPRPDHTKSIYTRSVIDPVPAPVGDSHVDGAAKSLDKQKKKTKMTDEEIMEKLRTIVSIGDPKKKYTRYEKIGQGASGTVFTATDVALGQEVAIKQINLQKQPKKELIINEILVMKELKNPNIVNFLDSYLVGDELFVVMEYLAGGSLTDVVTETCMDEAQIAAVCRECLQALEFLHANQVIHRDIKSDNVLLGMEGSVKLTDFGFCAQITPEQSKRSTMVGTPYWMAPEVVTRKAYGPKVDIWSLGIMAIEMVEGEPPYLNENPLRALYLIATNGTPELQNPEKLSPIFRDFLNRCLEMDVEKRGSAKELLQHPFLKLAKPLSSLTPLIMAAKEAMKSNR
Chain of Serine/threonine-protein kinase Chk2 (Homo sapiens) (O96017 whole entry): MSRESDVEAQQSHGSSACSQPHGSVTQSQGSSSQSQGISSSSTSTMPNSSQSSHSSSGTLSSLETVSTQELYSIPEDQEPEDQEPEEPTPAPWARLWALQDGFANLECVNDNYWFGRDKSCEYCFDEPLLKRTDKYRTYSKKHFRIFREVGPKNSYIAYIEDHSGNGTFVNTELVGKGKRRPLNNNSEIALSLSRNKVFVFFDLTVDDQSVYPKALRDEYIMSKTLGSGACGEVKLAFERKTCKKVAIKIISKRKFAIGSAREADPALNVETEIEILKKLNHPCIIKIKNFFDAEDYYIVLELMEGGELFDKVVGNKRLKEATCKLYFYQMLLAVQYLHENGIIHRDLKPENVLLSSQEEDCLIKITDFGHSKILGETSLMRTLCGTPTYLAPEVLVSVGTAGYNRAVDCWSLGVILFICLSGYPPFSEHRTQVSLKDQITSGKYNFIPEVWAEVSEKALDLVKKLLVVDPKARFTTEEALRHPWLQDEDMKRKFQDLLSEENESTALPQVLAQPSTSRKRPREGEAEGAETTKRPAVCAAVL
Chain of Tyrosine-protein kinase ABL1 (Homo sapiens) (P00519 whole entry): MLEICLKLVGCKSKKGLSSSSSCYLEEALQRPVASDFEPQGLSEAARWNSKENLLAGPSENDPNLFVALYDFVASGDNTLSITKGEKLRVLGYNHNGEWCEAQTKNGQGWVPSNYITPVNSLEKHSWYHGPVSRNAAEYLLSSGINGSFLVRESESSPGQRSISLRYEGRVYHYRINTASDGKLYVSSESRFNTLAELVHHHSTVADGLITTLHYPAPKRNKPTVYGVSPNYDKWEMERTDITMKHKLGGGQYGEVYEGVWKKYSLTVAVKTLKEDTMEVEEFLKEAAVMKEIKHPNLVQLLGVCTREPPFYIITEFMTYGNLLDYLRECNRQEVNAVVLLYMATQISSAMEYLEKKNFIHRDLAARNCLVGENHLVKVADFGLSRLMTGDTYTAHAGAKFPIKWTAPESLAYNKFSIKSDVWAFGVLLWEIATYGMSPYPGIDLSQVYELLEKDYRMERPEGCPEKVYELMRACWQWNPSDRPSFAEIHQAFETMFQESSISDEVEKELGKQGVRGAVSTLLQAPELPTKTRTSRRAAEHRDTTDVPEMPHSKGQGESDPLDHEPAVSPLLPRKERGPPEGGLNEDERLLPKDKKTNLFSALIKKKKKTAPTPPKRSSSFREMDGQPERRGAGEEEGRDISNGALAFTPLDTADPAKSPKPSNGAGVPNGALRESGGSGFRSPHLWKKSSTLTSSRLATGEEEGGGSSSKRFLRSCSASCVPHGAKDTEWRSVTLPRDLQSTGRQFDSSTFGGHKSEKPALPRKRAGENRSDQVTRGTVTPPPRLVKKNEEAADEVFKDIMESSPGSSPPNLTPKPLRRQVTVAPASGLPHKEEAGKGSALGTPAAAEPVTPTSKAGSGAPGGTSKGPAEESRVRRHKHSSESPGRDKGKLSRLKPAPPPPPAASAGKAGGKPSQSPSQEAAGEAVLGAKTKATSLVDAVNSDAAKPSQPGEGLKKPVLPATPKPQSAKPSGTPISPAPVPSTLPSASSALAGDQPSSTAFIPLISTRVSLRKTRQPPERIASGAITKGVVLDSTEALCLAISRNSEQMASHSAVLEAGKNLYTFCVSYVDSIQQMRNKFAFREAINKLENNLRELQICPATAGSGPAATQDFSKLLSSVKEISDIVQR
Chain of RAC-alpha serine/threonine-protein kinase (Homo sapiens) (P31749 whole entry): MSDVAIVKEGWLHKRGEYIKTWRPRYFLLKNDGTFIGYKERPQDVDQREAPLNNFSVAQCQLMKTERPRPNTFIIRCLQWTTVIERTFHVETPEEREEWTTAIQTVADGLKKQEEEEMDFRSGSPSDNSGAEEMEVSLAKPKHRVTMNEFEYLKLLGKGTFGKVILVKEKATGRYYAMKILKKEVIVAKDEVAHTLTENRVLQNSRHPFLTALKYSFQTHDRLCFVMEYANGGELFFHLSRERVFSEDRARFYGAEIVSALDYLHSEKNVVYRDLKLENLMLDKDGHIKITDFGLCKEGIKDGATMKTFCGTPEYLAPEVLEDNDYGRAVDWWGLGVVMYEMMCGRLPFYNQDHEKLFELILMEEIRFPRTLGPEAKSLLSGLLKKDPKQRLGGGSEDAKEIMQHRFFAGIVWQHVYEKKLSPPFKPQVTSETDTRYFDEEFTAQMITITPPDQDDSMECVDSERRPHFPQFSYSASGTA
Chain of Hepatocyte growth factor receptor (Homo sapiens) (P08581 whole entry): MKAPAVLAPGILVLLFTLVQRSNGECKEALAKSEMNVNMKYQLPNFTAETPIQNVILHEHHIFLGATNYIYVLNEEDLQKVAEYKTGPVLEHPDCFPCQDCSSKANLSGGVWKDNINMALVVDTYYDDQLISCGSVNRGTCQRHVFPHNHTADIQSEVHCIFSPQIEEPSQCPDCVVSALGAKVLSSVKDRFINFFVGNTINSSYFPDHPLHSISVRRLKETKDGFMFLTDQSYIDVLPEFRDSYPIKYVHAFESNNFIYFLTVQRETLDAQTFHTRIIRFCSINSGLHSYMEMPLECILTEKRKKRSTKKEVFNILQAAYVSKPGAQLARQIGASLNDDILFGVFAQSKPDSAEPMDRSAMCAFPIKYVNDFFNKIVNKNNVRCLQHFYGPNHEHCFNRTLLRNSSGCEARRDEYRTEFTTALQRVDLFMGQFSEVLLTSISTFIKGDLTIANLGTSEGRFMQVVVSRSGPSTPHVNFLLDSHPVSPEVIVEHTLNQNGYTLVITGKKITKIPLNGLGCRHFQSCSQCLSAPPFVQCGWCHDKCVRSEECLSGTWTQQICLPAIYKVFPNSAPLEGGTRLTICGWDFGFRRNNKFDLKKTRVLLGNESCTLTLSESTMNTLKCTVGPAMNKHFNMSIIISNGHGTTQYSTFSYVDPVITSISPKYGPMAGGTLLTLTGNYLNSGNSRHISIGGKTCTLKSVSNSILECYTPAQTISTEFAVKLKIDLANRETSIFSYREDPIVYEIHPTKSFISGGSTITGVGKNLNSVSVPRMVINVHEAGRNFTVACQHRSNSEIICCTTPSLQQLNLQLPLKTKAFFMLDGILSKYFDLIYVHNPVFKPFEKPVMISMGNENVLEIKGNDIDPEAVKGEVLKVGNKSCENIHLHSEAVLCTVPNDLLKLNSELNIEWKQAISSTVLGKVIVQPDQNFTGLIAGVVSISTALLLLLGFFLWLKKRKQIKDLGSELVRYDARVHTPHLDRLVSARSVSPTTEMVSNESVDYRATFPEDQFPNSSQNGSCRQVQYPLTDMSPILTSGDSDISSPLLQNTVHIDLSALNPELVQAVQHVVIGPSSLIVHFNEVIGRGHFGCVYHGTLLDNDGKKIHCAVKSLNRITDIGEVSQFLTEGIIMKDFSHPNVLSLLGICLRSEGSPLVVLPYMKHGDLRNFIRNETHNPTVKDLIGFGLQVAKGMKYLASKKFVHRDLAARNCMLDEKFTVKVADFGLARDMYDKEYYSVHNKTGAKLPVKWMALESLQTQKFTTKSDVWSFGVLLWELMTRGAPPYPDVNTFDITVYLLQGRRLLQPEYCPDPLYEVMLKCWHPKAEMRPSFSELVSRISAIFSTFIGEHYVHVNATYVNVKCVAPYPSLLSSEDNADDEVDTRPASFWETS

## CCc1nc(-c2ccc(F)cc2)c(-c2ccnc(NC(=O)C3CC3)c2)[nH]1
[1]
  IC50: 16 nM
[2]
  IC50: 492 nM
[3]
  remaining at 1 h: 95.2%
[4]
  remaining at 2 h: 96.4%
[5]
  concentration at 2 h: 13.3 ng/g
CYP2C9
  inhibition at 10 µM: 83.6%
[6]
  inhibition: 91.5%
[7]
  inhibition: 2.06%
[8]
  inhibition: -9.7%
[9]
  inhibition: 76.6%
[10]
  inhibition: 74.4%
[11]
  inhibition: -2.16%
[12]
  inhibition: 4.24%
[13]
  inhibition: 2.96%
[14]
  inhibition: 78.3%
[15]
  inhibition: 98.7%
[16]
  inhibition: -4.86%
[17]
  inhibition: 54.9%
[18]
  inhibition: 1.16%
[19]
  inhibition: 5.58%
[20]
  inhibition: -0.24%
[21]
  inhibition: 10.7%
[22]
  inhibition: 10.6%
[23]
  inhibition: 2.76%
